Series [1] has as its system Rattus norvegicus. The experiment in a line: Compound was evaluated for the type-I hypersensitivity in rat POA model after intravenous administration. The class given is functional. The following applies: read-out: ID50 (the source's name). A digest of the protocol: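 Modified Iso method. Rats of 150–200 g were sensitized with three conjunctival injections per eye (bulbar, palpebral, lower) of 50 μL of 1:4-diluted rat IgE anti-ovalbumin antiserum. 24 h later, drug was given IV just before IV challenge with ovalbumin (25 mg/kg) plus Evans blue (12.5 mg/kg in saline). Eyelids and eyeballs were taken at 30 min, extracted in acetone/0.5% sodium sulfate, and read at 620 nm. Result expressed as ID50 (mg/kg).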

A short description of series [2]: Compound was evaluated for pyranenamine lipophilicity. The class given is physicochemical. The settings on record: octanol/water.
The test system of series [3] is Rattus norvegicus. In words: Compound was evaluated for the type-I hypersensitivity in rat POA model at a concentration of 5% administered topically. The class given is functional. A digest of the protocol: (§1)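 Modified Iso passive ocular anaphylaxis in 150–200 g rats. Each eye was sensitized by three conjunctival injections of 50 μL of 1:4-diluted rat IgE anti-ovalbumin antiserum. At 24 h, 10 μL of drug solution was instilled topically 15 min before, just prior to, and 15 min after IV ovalbumin (25 mg/kg) with Evans blue (12.5 mg/kg). At 30 min, eye tissue dye was extracted in acetone/0.5% Na2SO4 and read at 620 nm. Result expressed as % inhibition.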

For series [4], the system named is Rattus norvegicus. The experiment in a line: Compound was evaluated for the type-I hypersensitivity in rat POA model at a concentration of 3% administered topically. The class given is functional. A digest of the protocol:
as §1

The test system of series [5] is Rattus norvegicus. In words: Compound was evaluated for the type-I hypersensitivity in rat POA model at a concentration of 1% administered topically. The class given is functional. A digest of the protocol: as §1
For series [6], the system named is Rattus norvegicus. The experiment in a line: Compound was evaluated for the type-I hypersensitivity in rat POA model at a concentration of 10% administered topically. The class given is functional. A digest of the protocol: as §1
Series [7] relates to Rattus norvegicus. The experiment in a line: Compound was evaluated for the type-I hypersensitivity in rat POA model at a concentration of 4% administered topically. The class given is functional. A digest of the protocol: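 Modified Iso method. Rats (150–200 g) sensitized with three 50 µL injections per eye (bulbar conjunctiva, palpebral, lower conjunctiva) of 1:4-diluted rat IgE anti-ovalbumin antisera. After 24 h, iv challenge with ovalbumin 25 mg/kg plus Evans blue 12.5 mg/kg. Drug (10 µL) instilled 15 min before, just before and 15 min after challenge. Killed at 30 min; eyelids and eyeballs extracted in acetone/0.5% sodium sulfate; read at 620 nm; % inhibition.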

For `CC(=O)C1=C(O)C(=C(C)Nc2cc(NC(=O)[C@H](O)CO)cc(NC(=O)[C@H](O)CO)c2)C(=O)OC1=O`, in the series with Rattus norvegicus [1], the ED50 is 300 mg/kg. The logP in series [2] was -2.44.
As for `CC(=O)c1c(O)c(/C(C)=N/c2cc(NC(=O)C(CO)CO)cc(NC(=O)C(CO)CO)c2)c(O)oc1=O`, the Inhibition with Rattus norvegicus [3] amounted to 41%; in the series with Rattus norvegicus [4], 31%; with Rattus norvegicus [5] it was 12%. Besides, the ED50 in the series on Rattus norvegicus [1] worked out at 30 mg/kg. The logP in series [2] is -2.43.
As to `CC(=O)c1c(O)c(/C(C)=N/c2cc(NC(=O)C(O)CO)cc(NC(=O)C(O)CO)c2)c(O)oc1=O` (stereo not given), the ED50 with Rattus norvegicus [1] came out at 60 mg/kg. In addition, the lipophilicity (logP) in series [2] is -2.44. Besides, the Inhibition in the series with Rattus norvegicus [4] turned out to be 25%; in the series with Rattus norvegicus [5], 16%.
For the molecule `CC(=O)c1c(O)c(/C(C)=N/c2cc(NC(=O)CO)cc(NC(=O)CO)c2)c(O)oc1=O`, the ED50 with Rattus norvegicus [1] is 30 mg/kg. Moreover, the logP in series [2] is -0.32. In addition, the Inhibition in the series on Rattus norvegicus [4] turned out to be 15%.
Turning to `CC(=O)C1=C(O)C(=C(C)Nc2cc(NC(=O)[C@@H](O)CO)cc(NC(=O)[C@@H](O)CO)c2)C(=O)OC1=O`, the values for the Inhibition with Rattus norvegicus [3], in the series with Rattus norvegicus [6] and in the series with Rattus norvegicus [4] were 63%, 79% and 40%, respectively. The ED50 in the series on Rattus norvegicus [1] was found to be 30 mg/kg. Moreover, the logP in series [2] is -2.44.
Molecule `O=C([O-])c1cc(=O)c2c(OCC(O)COc3cccc4oc(C(=O)[O-])cc(=O)c34)cccc2o1.[Na+].[Na+]` [CROMOLYN SODIUM] yielded an Inhibition in the series on Rattus norvegicus [7] of 0%.

(Values after ChEMBL document CHEMBL1125909, “Synthesis of chiral and achiral pyranenamine derivatives. Potent agents with topical ocular antiallergic activity” (J Med Chem, 1991).)
